{
  "source": "ChEMBL document CHEMBL3352437",
  "about": "“Novel 3,5-bis(arylidene)-4-oxo-1-piperidinyl dimers: structure-activity relationships and potent antileukemic and antilymphoma cytotoxicity” (Eur J Med Chem, 2014)",
  "key": {"[1]": {"test_system": "HCC70", "assay": "Cytotoxicity against human HCC70 cells assessed as dead cells at 1 uM after 24 hrs", "format": "functional", "summary_of_the_method": "(§1)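 Dienones added as DMSO solutions to cells in RPMI medium and incubated 24 h at 37°C. Cytotoxicity was scored as cell-membrane disruption by propidium iodide staining and expressed as percentage of dead cells, averaged over three independent experiments.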"}, "[2]": {"assay": "Cytotoxicity against human MOLT3 cells assessed as dead cells at 1 uM after 24 hrs", "format": "functional, MOLT-3", "summary_of_the_method": "as §1"}, "[3]": {"assay": "Cytotoxicity against human MDA231 cells assessed as dead cells at 1 uM after 24 hrs", "format": "functional, MDA-MB-231", "summary_of_the_method": "as §1"}, "[4]": {"test_system": "COLO 205", "assay": "Cytotoxicity against human COLO205 cells assessed as inhibition of tumor growth after 24 hrs", "format": "functional, cell-based", "conditions": "COLO 205, 24 h"}, "[5]": {"test_system": "HCC 2998", "assay": "Cytotoxicity against human HCC2998 cells assessed as inhibition of tumor growth after 24 hrs", "format": "functional, cell-based", "conditions": "HCC 2998, 24 h"}, "[6]": {"test_system": "HS27", "assay": "Cytotoxicity against human HS27 cells assessed as dead cells at 1 uM after 24 hrs", "format": "cell-based", "conditions": "hs27, 24 h", "summary_of_the_method": "(§2)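 Compounds added from DMSO solutions to cells in medium (RPMI; DMEM for Hs-27 fibroblasts) and incubated 24 h at 37°C. Membrane disruption scored by propidium iodide uptake. Result is percentage of dead cells, average of three independent experiments.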"}, "[7]": {"assay": "Cytotoxicity against human MCF10A cells assessed as dead cells at 1 uM after 24 hrs", "format": "cell-based", "conditions": "mcf-10a", "summary_of_the_method": "as §2"}, "[8]": {"test_system": "Ramos", "assay": "Cytotoxicity against human Ramos cells assessed as dead cells at 1 uM after 24 hrs", "format": "functional", "summary_of_the_method": "as §1"}, "[9]": {"assay": "Cytotoxicity against human 22Rvl cells assessed as dead cells at 1 uM after 24 hrs", "format": "functional", "summary_of_the_method": "as §1"}, "[10]": {"assay": "Cytotoxicity against human NALM6 cells assessed as dead cells at 1 uM after 24 hrs", "format": "functional, NALM-6", "summary_of_the_method": "as §1"}, "[11]": {"test_system": "RPMI-8226", "assay": "Ratio of melphalan IC50 to compound IC50 for human RPMI8226 cells", "format": "functional", "conditions": "pooled result: one value given for 3 cell lines, strains, targets or settings"}, "[12]": {"assay": "Cytotoxicity against human NCI60 cells assessed as inhibition of tumor growth after 24 hrs", "format": "functional, cell-based", "conditions": "NCI60, 24 h"}, "[13]": {"test_system": "SR", "assay": "Antileukemic activity against human SR cells assessed as inhibition of tumor growth after 24 hrs", "format": "functional, cell-based"}, "[14]": {"test_system": "HL-60(TB)", "assay": "Antileukemic activity against human HL-60(TB) cells assessed as inhibition of tumor growth after 24 hrs", "format": "functional, cell-based", "conditions": "HL-60, 24 h"}, "[15]": {"test_system": "K562", "assay": "Antileukemic activity against human K562 cells assessed as inhibition of tumor growth after 24 hrs", "format": "functional, cell-based", "conditions": "K562, 24 h"}, "[16]": {"assay": "Antileukemic activity against human RPMI8226 cells assessed as inhibition of tumor growth after 24 hrs", "format": "functional, cell-based", "conditions": "rpmi-8226"}, "[17]": {"test_system": "COLO 205", "assay": "Ratio of 5-fluorouracil IC50 to compound IC50 for human COLO205 cells", "format": "functional", "conditions": "pooled result: one value given for 5 cell lines, strains, targets or settings"}, "[18]": {"test_system": "SW-620", "assay": "Cytotoxicity against human SW620 cells assessed as inhibition of tumor growth after 24 hrs", "format": "functional, cell-based", "conditions": "SW-620, 24 h"}, "[19]": {"test_system": "KM12", "assay": "Cytotoxicity against human KM12 cells assessed as inhibition of tumor growth after 24 hrs", "format": "functional, cell-based", "conditions": "KM12, 24 h"}, "[20]": {"test_system": "CCRF-CEM", "assay": "Antiproliferative activity against human CEM cells after 72 hrs by coulter counting analysis", "format": "functional, cell-based", "summary_of_the_method": "(§3)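 Cells exposed to a range of concentrations in RPMI 1640 at 37°C for 72 h. Surviving cells counted by Coulter counter. IC50 taken from concentration-response curves, mean ± SD of at least three independent experiments.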"}, "[21]": {"test_system": "LAPC4", "assay": "Cytotoxicity against human LAPC4 cells assessed as dead cells at 1 uM after 24 hrs", "format": "functional", "summary_of_the_method": "as §1"}, "[22]": {"test_system": "MCF7", "assay": "Cytotoxicity against human MCF7 cells assessed as dead cells at 1 uM after 24 hrs", "format": "functional", "summary_of_the_method": "as §1"}, "[23]": {"assay": "Cytotoxicity against human HuT-102 cells assessed as dead cells at 1 uM after 24 hrs", "format": "functional", "summary_of_the_method": "as §1"}, "[24]": {"test_system": "MOLT-4", "assay": "Ratio of curcumin IC50 to compound IC50 for human Molt4/C8 cells", "format": "functional", "conditions": "pooled result: one value given for 4 cell lines, strains, targets or settings"}, "[25]": {"test_system": "YT", "assay": "Cytotoxicity against human YT cells assessed as dead cells at 1 uM after 24 hrs", "format": "functional", "summary_of_the_method": "as §1"}, "[26]": {"assay": "Cytotoxicity against human HCT15 cells assessed as inhibition of tumor growth after 24 hrs", "format": "functional, cell-based", "conditions": "HCT-15, 24 h"}, "[27]": {"test_system": "CCRF-CEM", "assay": "Cytotoxicity against human CEM cells assessed as dead cells at 1 uM after 24 hrs", "format": "functional", "summary_of_the_method": "as §1"}, "[28]": {"test_system": "L1210", "assay": "Antiproliferative activity against mouse L1210 cells after 72 hrs by coulter counting analysis", "format": "functional, cell-based", "conditions": "L1210, 72 h"}, "[29]": {"assay": "Antiproliferative activity against human Molt4/C8 cells after 72 hrs by coulter counting analysis", "format": "functional, cell-based", "conditions": "MOLT-4, 72 h", "summary_of_the_method": "as §3"}, "[30]": {"test_system": "Raji", "assay": "Cytotoxicity against human Raji cells assessed as dead cells at 1 uM after 24 hrs", "format": "functional", "summary_of_the_method": "as §1"}, "[31]": {"test_system": "Jurkat", "assay": "Cytotoxicity against human Jurkat cells assessed as dead cells at 1 uM after 24 hrs", "format": "functional", "summary_of_the_method": "as §1"}, "[32]": {"test_system": "EL4", "assay": "Cytotoxicity against mouse EL4 cells assessed as dead cells at 1 uM after 24 hrs", "format": "functional", "summary_of_the_method": "as §1"}, "[33]": {"test_system": "DU-145", "assay": "Cytotoxicity against human DU145 cells assessed as dead cells at 1 uM after 24 hrs", "format": "functional", "summary_of_the_method": "as §1"}, "[34]": {"assay": "Cytotoxicity against human SupT1 cells assessed as dead cells at 1 uM after 24 hrs", "format": "functional, SUP-T1", "summary_of_the_method": "as §1"}, "[35]": {"test_system": "HeLa", "assay": "Antiproliferative activity against human HeLa cells after 72 hrs by coulter counting analysis", "format": "functional, cell-based", "summary_of_the_method": "as §3"}, "[36]": {"test_system": "BJAB", "assay": "Cytotoxicity against human BJAB cells assessed as dead cells at 1 uM after 24 hrs", "format": "functional", "summary_of_the_method": "as §1"}, "[37]": {"test_system": "MOLT-4", "assay": "Ratio of melphalan IC50 to compound IC50 for human Molt4/C8 cells", "format": "functional", "conditions": "pooled result: one value given for 4 cell lines, strains, targets or settings"}},
  "data": [
    {"smiles": "COc1cc(/C=C2\\CN(C(=O)C(=O)N3C/C(=C\\c4cc(OC)c(OC)c(OC)c4)C(=O)/C(=C/c4cc(OC)c(OC)c(OC)c4)C3)C/C(=C\\c3cc(OC)c(OC)c(OC)c3)C2=O)cc(OC)c1OC", "values": [
      {"measurement": "Activity", "setting": "[1]", "result": 7.3, "unit": "%"},
      {"measurement": "Activity", "setting": "[2]", "result": 30.3, "unit": "%"},
      {"measurement": "Activity", "setting": "[3]", "result": 4.7, "unit": "%"},
      {"measurement": "IC50", "setting": "[4]", "result": 70, "unit": "nM"},
      {"measurement": "IC50", "setting": "[5]", "result": 100, "unit": "nM"},
      {"measurement": "Activity", "setting": "[6]", "result": 15.4, "unit": "%"},
      {"measurement": "Activity", "setting": "[7]", "result": 7.6, "unit": "%"},
      {"measurement": "Activity", "setting": "[8]", "result": 65.1, "unit": "%"},
      {"measurement": "Activity", "setting": "[9]", "result": 3.4, "unit": "%"},
      {"measurement": "Activity", "setting": "[10]", "result": 67.6, "unit": "%"},
      {"measurement": "Ratio IC50", "setting": "[11]", "result": 1418},
      {"measurement": "IC50", "setting": "[12]", "result": 60, "unit": "nM"},
      {"measurement": "IC50", "setting": "[13]", "result": 20, "unit": "nM"},
      {"measurement": "IC50", "setting": "[14]", "result": 70, "unit": "nM"},
      {"measurement": "IC50", "setting": "[15]", "result": 30, "unit": "nM"},
      {"measurement": "IC50", "setting": "[16]", "result": 20, "unit": "nM"},
      {"measurement": "Ratio IC50", "setting": "[17]", "result": 121},
      {"measurement": "IC50", "setting": "[18]", "result": 30, "unit": "nM"},
      {"measurement": "IC50", "setting": "[19]", "result": 60, "unit": "nM"},
      {"measurement": "IC50", "setting": "[20]", "result": 325, "unit": "nM"},
      {"measurement": "Activity", "setting": "[21]", "result": 9.7, "unit": "%"},
      {"measurement": "Activity", "setting": "[22]", "result": 43.2, "unit": "%"},
      {"measurement": "Activity", "setting": "[23]", "result": 50.5, "unit": "%"},
      {"measurement": "Ratio IC50", "setting": "[24]", "result": 63.8},
      {"measurement": "Activity", "setting": "[25]", "result": 13, "unit": "%"},
      {"measurement": "IC50", "setting": "[26]", "result": 70, "unit": "nM"},
      {"measurement": "Activity", "setting": "[27]", "result": 84.1, "unit": "%"},
      {"measurement": "IC50", "setting": "[28]", "result": 182, "unit": "nM"},
      {"measurement": "IC50", "setting": "[29]", "result": 47, "unit": "nM"},
      {"measurement": "Activity", "setting": "[30]", "result": 55.7, "unit": "%"},
      {"measurement": "Activity", "setting": "[31]", "result": 78.7, "unit": "%"},
      {"measurement": "Activity", "setting": "[32]", "result": 33.8, "unit": "%"},
      {"measurement": "Activity", "setting": "[33]", "result": 41.3, "unit": "%"},
      {"measurement": "Activity", "setting": "[34]", "result": 38.2, "unit": "%"},
      {"measurement": "IC50", "setting": "[35]", "result": 246, "unit": "nM"},
      {"measurement": "Activity", "setting": "[36]", "result": 60.9, "unit": "%"},
      {"measurement": "Ratio IC50", "setting": "[37]", "result": 13.5}
    ]}
  ]
}
